Measured values: ChEMBL document CHEMBL1150294, “Synthesis of indirubin-N'-glycosides and their anti-proliferative activity against human cancer cell lines” (Bioorg Med Chem, 2008)

What was measured:
A-427 = assay: Antiproliferative activity against human A427 cells after 96 hrs by crystal violet assay; format: functional, cell-based; conditions: A-427, 96 h
Procedure, shortened: (§1)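 Adherent lines from DSMZ grown in RPMI 1640 with 10% FCS plus penicillin G/streptomycin. Seeded at 1000 cells/well 24 h before dosing, with an untreated plate fixed at dosing as the time-zero reference. Compounds came from DMSO series, five concentrations at 0.1% final DMSO, eight wells each. Exposure was continuous for 96 h. Cells were glutaraldehyde-fixed, stained with 0.02% crystal violet, dye eluted in 70% ethanol, OD 570 nm. Results are corrected T/C% against time-zero.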

5637 [1] = assay: Antiproliferative activity against human 5637 cells after 96 hrs by crystal violet assay; format: functional, cell-based; conditions: Homo sapiens, 5637, 96 h; procedure, shortened: as §1
MCF7 = assay: Antiproliferative activity against human MCF7 cells after 96 hrs by crystal violet assay; format: functional, cell-based; conditions: MCF7, 96 h; procedure, shortened: as §1
[2] = Antiproliferative activity against human KYSE70 cells after 96 hrs by crystal violet assay; format: functional, cell-based; conditions: KYSE-70, 96 h; procedure, shortened: as §1
[3] = Growth inhibition of human KYSE70 cells at 12.5 uM after 96 hrs by crystal violet assay; format: functional; conditions: KYSE-70, 96 h; procedure, shortened: as §1
5637 [4] = assay: Growth inhibition of human 5637 cells at 12.5 uM after 96 hrs by crystal violet assay; format: functional; conditions: Homo sapiens, 5637, 96 h; procedure, shortened: as §1

| IC50 (MCF7) | SMILES | IC50 (A-427) | IC50 5637 [1] | IC50 [2] | inhibition at 12.5 µM [3] | inhibition at 12.5 µM 5637 [4] |
| --- | --- | --- | --- | --- | --- | --- |
| 25.8 µM | O=C1/C(=C2/C(=O)N([C@@H]3O[C@H](CO)[C@H](O)[C@H](O)[C@H]3O)c3ccccc32)Nc2ccccc21 | 13.2 µM | 24.9 µM | 41.5 µM | – | – |
| 7.98 µM | C[C@@H]1O[C@H](N2C(=O)/C(=C3\Nc4ccc(Cl)cc4C3=O)c3ccccc32)[C@H](O)[C@H](O)[C@H]1O | – | 8.23 µM | 5.94 µM | – | – |
| 6.16 µM | Cc1cc(C)c2c(c1)N([C@H]1O[C@@H](C)[C@H](O)[C@@H](O)[C@H]1O)C(=O)/C2=C1\Nc2ccccc2C1=O | – | > 12.5 µM | > 12.5 µM | < 20% | < 20% |
| 15.7 µM | O=C1/C(=C2/C(=O)N([C@@H]3O[C@H](CO)[C@@H](O)[C@H](O)[C@H]3O)c3ccccc32)Nc2ccccc21 | 11.8 µM | 14.4 µM | 28.9 µM | – | – |
| 17 µM | C[C@@H]1O[C@H](N2C(=O)/C(=C3\Nc4ccccc4\C3=N/O)c3ccccc32)[C@H](O)[C@H](O)[C@H]1O | – | 15.5 µM | 15.4 µM | – | – |
| 0.76 µM | C[C@@H]1O[C@H](N2C(=O)/C(=C3\Nc4ccccc4C3=O)c3ccccc32)[C@H](O)[C@H](O)[C@H]1O | > 12.5 µM | > 12.5 µM | > 12.5 µM | – | – |
| 4.22 µM | O=C1/C(=C2/C(=O)N([C@@H]3O[C@H](CO)[C@@H](O)[C@H](O)[C@@H]3O)c3ccccc32)Nc2ccccc21 | 5.55 µM | 10.6 µM | 11.8 µM | – | – |
| 0.67 µM | C[C@@H]1O[C@@H](N2C(=O)/C(=C3\Nc4ccccc4C3=O)c3ccccc32)[C@H](O)[C@H](O)[C@H]1O | > 25 µM | > 25 µM | > 25 µM | < 20% | < 20% |
| 6.96 µM | C[C@@H]1O[C@@H](N2C(=O)/C(=C3\Nc4ccc(Cl)cc4C3=O)c3ccccc32)[C@H](O)[C@H](O)[C@H]1O | – | 12.9 µM | 15.3 µM | – | – |
| 6.78 µM | Nc1ncn([C@@H]2O[C@H](CO)[C@@H](O)[C@H]2O)c(=O)n1 [AZACITIDINE] | 0.63 µM | 1.73 µM | 1.59 µM | – | – |
| 0.5 µM | COc1cc([C@@H]2c3cc4c(cc3[C@@H](O[C@@H]3O[C@@H]5CO[C@@H](C)O[C@H]5[C@H](O)[C@H]3O)[C@H]3COC(=O)[C@H]23)OCO4)cc(OC)c1O [ETOPOSIDE] | 0.13 µM | 0.54 µM | 0.94 µM | – | – |

| SMILES | IC50 (MCF7) | IC50 (A-427) | IC50 5637 [1] | IC50 [2] | inhibition at 12.5 µM [3] | inhibition at 12.5 µM 5637 [4] |
| --- | --- | --- | --- | --- | --- | --- |
| O=C(O)CCCc1ccc(N(CCCl)CCCl)cc1 [CHLORAMBUCIL] | 18.4 µM | 9.5 µM | 6.55 µM | 38.4 µM | – | – |
